# Hep lipid drop – modulators of hepatic lipid droplet formation; AML12 mouse hepatocytes, oleate lipid droplets, BODIPY imaging; inhibition, % at 6.5 µM; 240,000 compounds, 0.4% hits; AID 1656;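 active means lipid droplet intensity inhibited by at least 50%, with more than 500 cells counted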
#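 Test system: AML12 mouse liver cells; schedule: overnight exposure; technique: high-content imaging of BODIPY-stained droplets and DAPI nuclei; read-out: % inhibition of corrected integrated BODIPY droplet signal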
# TAG inh – reduces triacylglycerol accumulation in H9c2 cells; Nile Red lipid (TAG) fluorescence; cells loaded with 200 µM oleic acid; 230,000 compounds, 0.66% hits; inhibition, % at 12.5 µM; AID 651582;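 active means pattern-corrected inhibition of lipid staining of at least 50% with the nuclear-stain viability signal not falling by more than 50%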;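 further: 0% = DMSO wells and 100% = triacsin C control wells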
# STK33 inh – human STK33 kinase inhibition. Q9BYT3. purified STK33, MBP phosphorylation, ADP-Glo luminescence. inhibition, % at 10 µM. 320,000 compounds, 0.073% hits. AID 2661;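 active means inhibition at or above 25%, using the most active replicate where run in duplicate; inactive means inhibition below 25%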
# GSK3 alpha inh – inhibitors of human GSK-3 alpha kinase; inhibition, % at 10 µM; ADP-Glo luminescence, 60 min; 320,000 compounds, 0.1% hits; P49840; AID 2650;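 active means more than half of replicates show inhibition above 20%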;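 further: GST-tagged GSK-3 alpha with peptide substrate and 25 µM ATP; 0% = DMSO neutral wells and 100% = GW8510 positive control wells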
# GSK3B inh – human GSK3beta kinase inhibition; AID 2097; activity score (negative = inhibition), % at 10 µM; GST-GSK3beta kinase, ADP-Glo luminescence, 60 min; hits give low values; P49841; 300,000 compounds, 0.038% hits;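 active means more than half of replicate wells score below -50%, meaning over 50% inhibition versus plate controls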;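 further: 0% = median DMSO wells and -100% = median GW8510 positive control wells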
#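 Test system: GST-tagged human GSK3beta kinase, cell-free; evaluation: activity score scaled between in-plate DMSO and GW8510 controls; measured by: ADP-Glo luminescence; incubation: 60 min reaction, RT; benchmarks: DMSO and 20 µM GW8510; reagent: peptide substrate plus 25 µM ATP (final); medium: Tris/MgCl2 kinase buffer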
# LANA-H2B inh – blocks KSHV LANA binding to histone H2A/H2B. cell-free LANA-H2A/H2B peptide, fluorescence polarization. inhibition, % (test concentration not listed). 320,000 compounds, 0.6% hits. AID 2629; in the data active means inhibition mostly above about 10%, no sharp cut-off; inactive means mostly below about 6.7%
# Target sequence (Q9QR71 whole entry, looked up): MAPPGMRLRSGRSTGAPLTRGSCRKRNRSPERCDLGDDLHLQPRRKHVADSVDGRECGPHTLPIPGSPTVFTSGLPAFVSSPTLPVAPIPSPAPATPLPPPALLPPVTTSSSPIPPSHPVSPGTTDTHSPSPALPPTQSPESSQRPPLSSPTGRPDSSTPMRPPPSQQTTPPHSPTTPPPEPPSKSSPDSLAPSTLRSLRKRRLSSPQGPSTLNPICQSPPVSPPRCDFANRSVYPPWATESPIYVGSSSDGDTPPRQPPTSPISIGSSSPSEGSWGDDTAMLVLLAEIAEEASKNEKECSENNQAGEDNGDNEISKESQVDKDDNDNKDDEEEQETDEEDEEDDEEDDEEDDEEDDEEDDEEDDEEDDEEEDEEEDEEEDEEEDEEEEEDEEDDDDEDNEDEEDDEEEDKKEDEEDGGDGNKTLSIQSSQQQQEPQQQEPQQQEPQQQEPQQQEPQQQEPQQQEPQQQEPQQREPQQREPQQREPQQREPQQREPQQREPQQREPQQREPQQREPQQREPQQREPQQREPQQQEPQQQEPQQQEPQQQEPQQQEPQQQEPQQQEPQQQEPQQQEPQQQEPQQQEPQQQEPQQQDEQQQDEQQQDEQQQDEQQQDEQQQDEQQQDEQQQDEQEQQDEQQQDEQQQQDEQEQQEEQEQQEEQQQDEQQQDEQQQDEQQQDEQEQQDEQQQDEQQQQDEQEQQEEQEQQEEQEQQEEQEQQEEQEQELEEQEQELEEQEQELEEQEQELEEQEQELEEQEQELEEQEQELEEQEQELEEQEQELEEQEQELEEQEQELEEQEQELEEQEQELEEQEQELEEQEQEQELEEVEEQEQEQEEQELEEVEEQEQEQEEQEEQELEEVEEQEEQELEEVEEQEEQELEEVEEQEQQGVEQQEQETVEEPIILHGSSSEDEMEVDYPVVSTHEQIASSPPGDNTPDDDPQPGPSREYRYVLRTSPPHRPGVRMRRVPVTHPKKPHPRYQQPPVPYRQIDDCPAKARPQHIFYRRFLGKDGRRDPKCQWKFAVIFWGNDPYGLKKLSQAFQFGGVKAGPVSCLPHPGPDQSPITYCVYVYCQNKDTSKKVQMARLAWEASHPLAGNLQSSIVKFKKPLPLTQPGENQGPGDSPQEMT
# An asterisk follows results filed as active; u = inconclusive; x = no result shown; + = active, no number. An excerpt weighted towards active compounds, which were near 1.3% of everything screened.
SMILES,Hep lipid drop,TAG inh,STK33 inh,GSK3 alpha inh,GSK3B inh,LANA-H2B inh
O=C(c1ccc(Br)s1)N1CCN(c2ccccn2)CC1,-4.3,0.0,1.4,1.0,1.4,-1.9
Nc1nc(NCCO)nc(N2CCCCCC2)c1[N+](=O)[O-],0.9,x,1.8,53.6*,-17.1,-2.2
CCn1cc(C2=NOC(C(=O)Nc3c(C)nn(Cc4ccc(F)cc4)c3C)C2)c(C)n1 (centres undefined),-3.5,-7.1,x,x,-0.5,x
CCn1cc(C(=O)O)c(=O)c2cc(F)c(N3CCNCC3)cc21,13.1,8.7,x,x,1.0,70.7*
CCN(CC)S(=O)(=O)c1ccc(N2CC(C(=O)NCCc3ccc(Cl)cc3)CC2=O)cc1 (centres undefined),x,2.4,1.0,0.8,x,+
COCCCNC(=O)Cn1cnc2c(OCc3ccccc3)ncnc21,x,0.0,-0.5,-2.0,x,194.1*
C=CC(=O)N1C/C(=C/c2ccc(F)cc2)C(=O)/C(=C\c2ccc(F)cc2)C1,x,78.0*,x,x,x,x
COc1ccc(Cl)cc1NC(=O)C/C(C)=N/NC(=O)C(=O)NCc1ccccc1,2.3,x,1.1,-0.4,-2.1,15.3*
O=C(CN1C(=O)C2CCCN2C(=O)c2ccccc21)Nc1ccccc1-n1cccc1 (centres undefined),x,x,0.3,-2.0,-18.1,30.0*
O=C(CSc1ccccc1)NCC(c1ccco1)N1CCCCC1 (centres undefined),x,3.3,0.7,-2.3,x,27.9*
Cn1ncc([N+](=O)[O-])c1C(=O)Nc1ccccc1C(=O)O,-0.3,8.0,-1.3,-1.6,0.4,3.8
Nc1nc(NCCO)nc(NCC2CCCO2)c1[N+](=O)[O-] (centres undefined),13.1,x,1.7,80.1*,0.9,3.5
CC(C)Sc1nnc(Cn2c(=O)sc3ccccc32)n1-c1ccccc1,-11.3,-3.8,-0.7,0.0,-1.9,0.2
CCN(CC)CCOC(=O)c1ccc(N/C=C(/C#N)c2nc(-c3ccc(OC)c(OC)c3)cs2)cc1,-0.8,61.1*,8.0,0.0,0.2,-1.9
Cc1ccnc(NS(=O)(=O)c2ccc(NS(=O)(=O)c3cc(Cl)ccc3Cl)cc2)n1,5.6,x,1.7,1.8,-2.2,14.0*
CCCC(=O)NC1=C(Cl)C(=O)c2ccccc2C1=O,x,26.8,x,x,x,x
Cc1cccc(N2C(=O)c3cccc4c(N(C)CCO)ccc(c34)C2=O)c1,x,x,-0.6,3.0,1.5,19.7*
O=C(N=C1SC2CS(=O)(=O)CC2N1c1ccc(F)cc1)C1CC1 (centres undefined),-16.3,x,-1.3,-1.1,-0.6,16.2*
CCOc1ccccc1NC(=O)CCNC(=O)c1ccc(Cl)cc1,45.0,23.7,0.5,0.1,3.6,-3.3
CCc1ccc(N=C2NC(=O)/C(=C/c3cc(OC)c(OC)c(OC)c3)S2)cc1,-8.0,x,-0.8,-4.6,x,-0.7
CC(C)N1CCc2c(sc(NC(=O)CN3C(=O)c4ccccc4C3=O)c2C(N)=O)C1,1.5,1.2,0.5,-3.7,6.1,-4.3
Nc1nc(-c2ccccc2)c(N=Nc2ccc(Cl)cc2)s1,92.7*,x,0.2,0.1,0.4,-4.6
CC(C)CCNc1nc(N)c([N+](=O)[O-])c(NCC2CCCO2)n1 (centres undefined),21.6,x,4.4,73.5*,-41.6,6.9
CNC(=O)c1ccccc1Sc1ccccc1CO,-21.9,-5.3,-0.4,-0.7,2.1,3.1
CCCc1nc2oc3c(NCCCN(C)C)ncnc3c2c2c1CCCC2,u,62.7*,1.7,14.5,-4.1,-8.9
SMILES,Hep lipid drop,TAG inh,STK33 inh,GSK3 alpha inh,GSK3B inh,LANA-H2B inh
Cc1c(C(=O)NCc2cccnc2)oc2c1C(=O)CC(C)(C)C2,27.8,x,-1.8,-0.2,3.0,1.5
CCCC(C)C(=O)Nc1ccc(S(=O)(=O)Nc2nccc(C)n2)cc1 (centres undefined),-5.8,x,-1.3,1.7,-0.6,1.3
CN(C)c1ccc2nc3c(=O)[nH]c(=O)nc-3n(CC(O)C(O)C(O)CO)c2c1 (centres undefined),-5.0,x,3.0,8.1,-3.8,30.4*
Cn1c(=O)c(N)c2c3c(c(Br)ccc31)C(=O)c1ccccc1-2,-12.6,-22.3,2.8,4.0,-1.6,42.7*
CNC[C@H](Cc1ccccc1)NC[C@@H](Cc1cccc2ccccc12)NCCc1ccc(C)cc1,18.4,138.1*,2.9,17.3,-8.7,-1.9
O=C(Nc1cccc(Cl)c1)c1ccc(OC(=S)N2CCOCC2)cc1,-23.7,-2.1,0.1,4.0,-4.1,2.1
CCOc1cccc(-c2c(C(=O)N/N=C/c3ccc(C)s3)nnn2-c2nonc2N)c1,9.3,x,0.1,2.8,1.1,5.4
Cc1ccc(CCNCc2c(C(=O)O)c(C)n(-c3ccccc3)c2C)cc1,8.4,x,x,x,0.3,x
Cc1ccc(-n2nnnc2CSc2nnc(-c3ccc(O)cc3)o2)cc1,14.8,x,10.8,66.7*,-0.5,-2.1
C/C(=N\NC(=O)C12CCC(C)(C(=O)O1)C2(C)C)c1ccccc1O (centres undefined),13.8,52.5*,-1.9,-0.7,2.3,0.5
O=C(NCCc1nc2ccccc2[nH]1)c1ccco1,x,15.0,-3.0,-2.3,4.4,0.2
Cc1ccc(-c2csc3nc4c5ccccc5c(NCCCN5CCOCC5)nn4c(=O)c23)cc1,-1.7,x,0.1,0.0,3.4,1.0
COc1ccc(C2c3[nH]c4ccccc4c3CCN2C(=O)c2ccc(=O)n(C)n2)c(F)c1 (centres undefined),4.5,2.7,3.1,5.7,1.2,-7.1
CCOC(=O)Nc1nc(-c2ccccc2)c(C(=O)c2ccc(Cl)cc2)s1,u,59.2*,-0.4,1.8,-1.3,-2.9
O=C(Nc1ncc([N+](=O)[O-])s1)C1CCN(S(=O)(=O)c2cnc[nH]2)CC1,13.4,x,-1.0,51.4*,-2.3,-0.4
O=C(NCc1cccc(Cl)c1)c1ccc2c(c1)SC1=NS(=O)(=O)CCN12,x,x,0.1,2.6,-0.1,16.3*
O=c1cc(-c2ccc(O)cc2)oc2ccccc12,13.9,x,3.6,2.5,5.9,-3.3
CC(NCC(=O)Nc1ccccc1C(=O)NC1CC1)c1cccc(C(F)(F)F)c1 (centres undefined),x,-13.9,-1.5,-8.0,x,11.2*
CCc1nnc(NS(=O)(=O)c2ccc(NC(=O)c3cc(Cl)ccc3Cl)cc2)s1,2.3,7.7,-1.5,-14.6,4.3,2.8
O=C(N=c1ccn(-c2nc3ccccc3nc2NS(=O)(=O)c2ccccc2)cc1)c1ccccc1Cl,26.0,x,-0.5,-3.7,1.8,3.2
COc1ccc(CC(N)c2csc(NC(=O)NCCc3ccccc3)n2)cc1 (centres undefined),x,35.9,x,x,x,x
COC(=O)c1ccc(CSc2nnc(CNC(=O)c3ccccc3F)o2)o1,21.8,-14.7,-0.7,-0.4,0.5,-1.2
CCOc1ccc(-n2c(=O)c3sccc3n(CC(=O)NC3CCCCC3)c2=O)cc1,-13.7,x,-1.8,-1.8,x,28.6*

# Assay outcomes deposited in PubChem by several laboratories.
